High-throughput results (PubChem)
In the library only some 1.7% were active in any assay of this set; here they are far more common.
Neddyl block = cullin neddylation inhibition; actives 0.58% (n = 360,000); P61081+Q13564; TR-FRET cullin neddylation, biochemical; inhibition, % at 25 µM; in the data active = inhibition above about 36%
Arr AP2 block = human beta-arrestin and AP2 interaction inhibition. FITC-arrestin peptide / GST-AP2 beads, flow cytometry; AP2 beta2 appendage carries R879A mutation. inhibition, % at 10 µM. actives 0.31% (n = 340,000). AID 504490;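 active = inhibition above a set limit, near 3 SD of compounds lacking own fluorescence, cut at about 54% in these data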;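 note: plate controls were DMSO wells for no effect and 5 µM unlabelled arrestin peptide for full effect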
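Test system: GST-tagged AP2 beta2-adaptin appendage (R879A) on 4 µm glutathione beads; also added: fluorescein-tagged arrestin peptide at 50 nM final; timing: 12 min plus 1 h, RT; signal: flow cytometry, FL1 (488/535 nm); read-out: percent drop in bead-associated FITC signal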
Pemphigus Ab inh = inhibitors of pemphigus antibody binding to human desmoglein-3; DSG3-coupled beads, scFv-anti-DSG3-GFP binding, flow cytometry; hits give low values; binding (percent of control), % at 10 µM; actives 0.48% (n = 310,000); AID 588358;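 active = binding more than 3 SD below its plate's average and above zero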;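 note: hits lower antibody fragment binding to DSG3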
Efflux pump inh = blocks antifungal efflux pumps in multiplex yeast assay; inhibition, % at 10 µM; AID 485275; S. cerevisiae Candida pump triplex, Nile Red efflux; actives 0.44% (n = 330,000);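 active = plate passing quality check with inhibition over a set limit, or well fluorescence over plate mean plus 4 SD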;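 note: Nile Red retained in pooled yeast measured as flow cytometry median fluorescence; 0% = buffer negative control and 100% = Enniatin B positive control; higher means more Nile Red kept so more efflux inhibition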
Yeast cmpd fluor = compound fluorescence in yeast efflux pump counter-screen. AID 588517. fluorescence ratio to DMSO, % at 10 µM. shares compounds with Efflux pump inh. S. cerevisiae AD/pABC3, flow cytometry. actives 4% (n = 1,700);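 active = fluorescence ratio to DMSO above its plate's cutoff, the plate mean ratio plus 5 SD, cut at about 210% in these data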;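 note: unstained yeast with no Nile Red so the signal is compound autofluorescence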
Mdr1 pump inh = Candida Mdr1 efflux pump inhibition. inhibition, % at 10 µM. shares compounds with Efflux pump inh. S. cerevisiae AD/CaMDR1, Nile Red efflux, flow cytometry. actives 1% (n = 1,700); in the data active = inhibition above about 26%;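 note: 0% = DMSO vehicle and 100% = reference inhibitor; higher means more Nile Red retained so more efflux inhibition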
CaCdr2 efflux inh = blocks the Candida albicans Cdr2 efflux pump in yeast; Nile Red retention ratio vs DMSO, % at 10 µM; S. cerevisiae AD/CaCDR2, Nile Red retention, flow cytometry; shares compounds with Efflux pump inh; actives 4% (n = 1,700); AID 588520; in the data active = Nile Red retention ratio vs DMSO above about 190%;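 note: higher ratio means more blocking of Cdr2 efflux of the dye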
Cdr1 pump inh = Candida Cdr1 efflux pump inhibition; inhibition, % at 10 µM; shares compounds with Efflux pump inh; actives 1% (n = 1,700); AID 588522; S. cerevisiae AD/CaCDR1, Nile Red efflux, flow cytometry;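 active = inhibition above the screen-wide mean plus twice its standard deviation, cut at about 32% in these data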
The depositor's hits bear a star; / = no result shown.

SMILES	Neddyl block	Arr AP2 block	Pemphigus Ab inh	Efflux pump inh	Yeast cmpd fluor	Mdr1 pump inh	CaCdr2 efflux inh	Cdr1 pump inh
COc1ccc(CNC(=O)CC[C@H]2O[C@@H](n3cc(C)c(=O)[nH]c3=O)C[C@@H]2O)cc1	4	/	/	/	/	/	/	/
COCCNC(=O)/C(C#N)=C/C(C)=C/c1ccccc1	-17	3	99	17*	99	0	102	0
O=C1N/C(=C/c2cccn2-c2ccc(F)cc2)C(=O)N1Cc1ccccc1	/	-6	103	0	/	/	/	/
CC(SCc1ccccc1)C(=O)N/N=C/c1ccc(OCC(=O)NCc2ccco2)cc1 (centres undefined)	6	-1	105	14*	118	0	94	1
CC1Cc2cc(S(=O)(=O)NCc3ccccc3)ccc2N1C(=O)C1CCC1 (centres undefined)	4	33	/	0	100	0	105	0
O=C(Nc1cccc(S(=O)(=O)N2CCCC2)c1)c1cc(=O)[nH]c2ccccc12	0	-3	107	0	/	/	/	/
O=C(/C=C/c1ccco1)Nc1nnc(-c2ccco2)s1	/	23	98	0	/	/	/	/
Cc1nn(CC(=O)NCc2cccs2)c(=O)c2nn(-c3ccccc3)c(C)c12	-12	0	96	6.2*	99	0	89	0
COc1cc2c(cc1NC(=O)COC(=O)[C@@H](NS(=O)(=O)c1ccccc1)C(C)C)oc1ccccc12	-18	-5	98	0	/	/	/	/
Cc1cc(C)c(NC(=O)CSc2nnc(-c3ccncc3)n2Cc2ccco2)c(Cl)c1	5	8	102	1.3*	92	0	100	0
COc1cccc(C2CC(c3ccccc3)=NN2S(=O)(=O)c2ccc(C)cc2)c1OC (centres undefined)	-2	2	359	1.4*	105	0	123	0
CCCNC(=O)CN1CCC(c2nc3ccccc3[nH]2)CC1	6	-1	103	0	/	/	/	/
CCOc1ccc2[nH]c(C(=O)N/N=C/c3ccc(OC)cc3)cc2c1	34	29	108	0	/	/	/	/
COc1cc(OC)cc(C(=O)Nc2sc3c(c2C(N)=O)CCC3)c1	-142	2	111	1.4*	107	0	100	0
O=C(NC(=S)Nc1ccc2[nH]c(=O)[nH]c2c1)c1ccccc1Cl	16	-11	102	6.2*	92	0	105	0
S=c1[nH]nc(-c2cccnc2)n1/N=C/c1ccc(Br)s1	-19	-2	105	8.0*	83	0	93	0
CC(C)(O)C#Cc1ccc(C(=O)N2CCC(C(N)=O)(N3CCCCC3)CC2)o1	2	-7	122	/	/	/	/	/
COc1ccc(C(CC(=O)O)NC(=O)COc2ccc(C)cc2)cc1OC (centres undefined)	9	-16	97	0	/	/	/	/
CC(C)(C)c1ccc(C(=O)N2CCN(c3nc4ccccc4o3)CC2)cc1	-2	7	92	0	/	/	/	/
COc1ccc(CNC(=O)C(=O)NCC2OCCN2S(=O)(=O)c2ccc(OC)c(OC)c2)cc1 (centres undefined)	-2	-3	111	0	101	0	94	0
Cc1ccc(S(=O)(=O)N2CCN(C(=O)C3CCCO3)CC2)cc1C (centres undefined)	0	-15	101	0	/	/	/	/
COc1cc(NC(=O)CN2c3cccc4cccc(c34)S2(=O)=O)cc(OC)c1OC	31	17	/	0	/	/	/	/
O=[N+]([O-])c1ccc(/C=C/C2=NN(c3ccccc3)C(c3ccco3)C2)o1 (centres undefined)	4	-46	180	/	/	/	/	/
COc1ccc(/C=C/C(=O)OCC(=O)NCc2ccco2)c(OC)c1	-8	3	112	0	/	/	/	/
N#Cc1c(-c2ccco2)cc(-c2ccccc2)[nH]c1=O	/	34	94	0	/	/	/	/
SMILES	Neddyl block	Arr AP2 block	Pemphigus Ab inh	Efflux pump inh	Yeast cmpd fluor	Mdr1 pump inh	CaCdr2 efflux inh	Cdr1 pump inh
Cc1cc(C(=O)Nc2ccc(N3CCOCC3)cc2)c2ccccc2n1	1	2	/	0	/	/	/	/
Cc1cc(C)c(OCC(=O)Nc2nc(-c3ccccn3)cs2)c(C)c1	0	/	114	0.6*	100	0	100	0
Cc1ccc(-c2cc(C(=O)Nc3ccc(S(=O)(=O)Nc4ncccn4)cc3)c3ccccc3n2)cc1	4	1	106	8.2*	101	0	83	0
COc1ccc(NC(=O)CSc2nnc(Cc3cccn3C)n2-c2ccc(C)cc2)cc1OC	-6	7	97	6.7*	99	0	112	0
CCOc1ccc(C2NC(=O)c3ccccc3O2)cc1OC (centres undefined)	37	-11	103	0	/	/	/	/
CCOc1ccc(/C(O)=C2/C(=O)C(=O)N(CCN(C)C)C2c2ccccc2)cc1Cl (centres undefined)	-12	-6	102	8.9*	103	0	97	0
Cn1cc([N+](=O)[O-])c(C(=O)Nc2sc3c(c2C#N)CCC3)n1	-34	-6	101	0	111	0	129	0
COc1ccc(NC(=O)CSc2nnc(Cc3cccn3C)n2CCc2ccccc2)c(OC)c1	-1	-2	98	6.7*	79	0	91	0
Cc1ccc(-c2c[n+](Cc3cccc(Cl)c3)c3n2CCC3)cc1	4	8	114	0	107	0	107	0
CCc1ccc(-n2c(=O)c3ccccc3n(CC(=O)NCc3ccco3)c2=O)cc1	3	16	94	0.8*	102	0	101	0
CCOC(=O)c1[nH]c(C)c(C(=O)N2CCN(c3cccc(Cl)c3)CC2)c1C	8	2	101	0	/	/	/	/
COc1ccc(-c2cc(=Nc3ccc(C(=O)O)cc3)c3cc(C)ccc3o2)cc1	/	17	121	0	/	/	/	/
NC(=O)c1cc(S(=O)(=O)N2CC=C(c3ccccc3)CC2)cs1	-1	5	98	0	/	/	/	/
O=C1Nc2ccccc2/C1=C/c1cnc(-c2ccccc2)[nH]1	-72	-5	169	0.8*	111	0	435*	1
